Reference: ChEMBL document CHEMBL1138124, “Novel sulfonanilide analogues suppress aromatase expression and activity in breast cancer cells independent of COX-2 inhibition” (J Med Chem, 2006)
Activity calls are given as the source filed them. The rule behind the calls is not given here.

Assays:
[1] = target: T1, Aromatase (Homo sapiens, UniProt P11511); assay: Inhibition of aromatase activity in human placental microsomes at 5 uM; set-up: species or system Placenta
T1 sequence (P11511 whole entry): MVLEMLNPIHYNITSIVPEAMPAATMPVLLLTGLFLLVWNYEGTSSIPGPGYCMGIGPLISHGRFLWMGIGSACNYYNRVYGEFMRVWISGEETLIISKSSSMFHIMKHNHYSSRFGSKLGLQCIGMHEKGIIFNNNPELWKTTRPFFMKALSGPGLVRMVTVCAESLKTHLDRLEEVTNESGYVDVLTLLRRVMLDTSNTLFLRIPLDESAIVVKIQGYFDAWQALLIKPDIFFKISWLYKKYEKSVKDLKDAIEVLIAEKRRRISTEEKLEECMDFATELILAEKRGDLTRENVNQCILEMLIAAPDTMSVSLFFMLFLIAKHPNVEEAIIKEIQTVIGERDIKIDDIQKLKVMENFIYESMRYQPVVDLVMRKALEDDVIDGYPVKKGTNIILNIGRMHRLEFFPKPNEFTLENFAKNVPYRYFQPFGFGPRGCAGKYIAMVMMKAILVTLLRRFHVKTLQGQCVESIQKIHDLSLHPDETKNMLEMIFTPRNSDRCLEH
Method in brief: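 Human term placental microsomes (50 µg protein) incubated with 100 nM [1β-3H]androst-4-ene-3,17-dione for 15 min at 37 °C, compound at 5 µM. Quenched with chloroform; released 3H2O counted. Triplicates, with background taken from boiled microsomes. 50 µM aminoglutethimide served as positive control. Normalized to vehicle; three independent determinations.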

[2] = test system: MDA-MB-231; assay: Reduction in PGE2 levels in MDA-MB-231 cell; type: functional, cell-based; conditions: Homo sapiens
Method in brief: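 MDA-MB-231 cells in phenol red-free MEM with 10% FBS were plated at 15 × 10^4 per dish, adhered overnight, then serum-starved 24 h. They were then treated 24 h at 37 °C with 25 µM agent or DMSO. PGE2 in the medium was measured by ELISA and normalized to total protein from NaOH extracts; mean ± SEM, n = 6.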

[3] = test system: SK-BR-3; assay: Reduction in CYP19 mRNA expression in SKBr3 cells after 24h exposure to 25uM relative to control; type: functional, cell-based; conditions: Homo sapiens
Method in brief: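 SK-BR-3 cells were exposed 24 h to 25 µM agent or vehicle and total RNA isolated. DNase-treated RNA (2 µg) was reverse transcribed with random hexamers. CYP19 transcripts were quantified by real-time PCR (50 cycles, 95 °C 15 s / 60 °C 1 min), with 18S rRNA as housekeeping reference, relative to vehicle control.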

| Structure (SMILES) | Inhibition [1] | Activity [2] | Activity [3] |
| --- | --- | --- | --- |
| CS(=O)(=O)Nc1ccc([N+](=O)[O-])cc1OC1CCCCC1 [NS-398] | Not Active | Active | Active |
| CCCOc1cc([N+](=O)[O-])ccc1NS(C)(=O)=O | Not Active | – | – |
| COc1cc([N+](=O)[O-])ccc1NS(C)(=O)=O | Not Active | – | – |
| CC(C)Oc1cc([N+](=O)[O-])ccc1NS(C)(=O)=O | Not Active | – | – |
| CN(c1ccc([N+](=O)[O-])cc1OCC1CCCCC1)S(C)(=O)=O | Not Active | inactive | – |
| CCCCCCOc1cc([N+](=O)[O-])ccc1NS(C)(=O)=O | Not Active | – | – |
| CCCCCCCCCOc1cc([N+](=O)[O-])ccc1NS(C)(=O)=O | Not Active | – | – |
| CS(=O)(=O)Nc1ccc([N+](=O)[O-])cc1OCC1CCCCC1 | Not Active | – | – |
| CS(=O)(=O)Nc1ccc([N+](=O)[O-])cc1OC1CCCC1 | Not Active | Active | – |

The next lines start with results.

| Inhibition [1] | Structure (SMILES) | Activity [2] | Activity [3] |
| --- | --- | --- | --- |
| Not Active | CCCCCCOc1cc([N+](=O)[O-])ccc1N(C)S(C)(=O)=O | – | – |
| Not Active | CCC(CC)Oc1cc([N+](=O)[O-])ccc1NS(C)(=O)=O | Active | Active |
| Not Active | CC(C)Oc1cc([N+](=O)[O-])ccc1N(C)S(C)(=O)=O | – | – |
| Not Active | CCCOc1cc([N+](=O)[O-])ccc1N(C)S(C)(=O)=O | – | – |
| Not Active | CN(c1ccc([N+](=O)[O-])cc1OC1CCCC1)S(C)(=O)=O | inactive | – |
| Not Active | COc1cc([N+](=O)[O-])ccc1N(C)S(C)(=O)=O | – | – |
| Not Active | CCC(CC)Oc1cc([N+](=O)[O-])ccc1N(C)S(C)(=O)=O | inactive | Active |
| Not Active | CCCCCCCCCOc1cc([N+](=O)[O-])ccc1N(C)S(C)(=O)=O | – | – |
| Not Active | CN(c1ccc([N+](=O)[O-])cc1OC1CCCCC1)S(C)(=O)=O | inactive | Active |
